Data set [1] is described as follows: folding enthalpy; higher = less favourable; fluorescence melt of hairpins on a sequencing array, two-state fit. To be noted: sodium 0.088 M. In a few lines:
(§1)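 To match UV melts, fitted temperatures were raised by 9.35 °C. These fits were bootstrapped two-state models that gave melting temperature and folding enthalpy, combined by inverse variance over four replicates. The input was normalised Cy3 fluorescence of library hairpins with annealed Cy3 and quencher oligos on a sequenced MiSeq flow cell, imaged in 50 mM Na-HEPES pH 8.0, 25 mM NaCl in 2.5 °C steps up to 60 °C.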

Data set [2] in a line: melting temperature; fluorescence melt of hairpins on a sequencing array, two-state fit, raised by 9.35 °C to match UV melts. To be noted: sodium 0.088 M. In a few lines:
as §1

On to GAGATCCCGAAAGGGCTC (((..(((....)))))), for which the folding enthalpy in data set [1] is -12 kcal/mol. Further, in data set [2], the Tm is 34.9 °C.

Take GAGATCCGAAAGGAGCTC (((.(((....))).))): in data set [1], the folding enthalpy was -44.9 kcal/mol. In addition, in data set [2], the Tm worked out at 60.8 °C.

For the sequence GAGATCGGAAACGATCTC (((((((....))))))), in data set [1], the folding enthalpy is -43 kcal/mol. Further, the Tm in data set [2] worked out at 66.8 °C.

With GAGATGCGAAAGCAGCTC (((.(((....))).))), in data set [1], the folding enthalpy was -34.6 kcal/mol. Besides, the Tm in data set [2] worked out at 69.1 °C.

In the case of GAGATGGCGAAAGCCCTC (((..(((....)))))), the folding enthalpy in data set [1] was -10.3 kcal/mol. In addition, in data set [2], the Tm was determined as 32.8 °C.

For GAGATTGGAAACGATCTC (((((.(....).))))), in data set [1], the folding enthalpy was -36.1 kcal/mol. The Tm in data set [2] was determined as 44.2 °C.

As for GAGCAACGAAAGTTCCTC (((.(((....))).))), the folding enthalpy in data set [1] was -13.6 kcal/mol. In addition, the Tm in data set [2] came out at 32.3 °C.

Regarding GAGCAACGAAAGTTTCTC (((.(((....))).))), in data set [1], the folding enthalpy was -26.3 kcal/mol. Besides, in data set [2], the Tm came out at 37 °C.

As to GAGCACACGAAAGTGCTC (((..(((....)))))), the folding enthalpy in data set [1] was -33.4 kcal/mol. Moreover, the Tm in data set [2] was 57.8 °C.

On to GAGCACCGAAAGGTCCTC (((.(((....))).))), for which, in data set [1], the folding enthalpy is -22.2 kcal/mol. The Tm in data set [2] was 40.8 °C.

For GAGCACCGAAAGGTCTC (((.(((....)))))), the folding enthalpy in data set [1] is -24.1 kcal/mol. For the same sequence, the Tm in data set [2] came out at 47.6 °C.

On to GAGCACGAAAGTGAGCTC ((((((....)))..))), for which, in data set [1], the folding enthalpy is -25.4 kcal/mol. In addition, in data set [2], the Tm was 49.6 °C.

In the case of GAGCACGAAAGTGTACTC ((((((....)))..))), the folding enthalpy in data set [1] was -15.4 kcal/mol. In addition, the Tm in data set [2] is 37.5 °C.

With GAGCACGAAAGTGTGCTC ((((((....)))..))), the folding enthalpy in data set [1] was -31.2 kcal/mol. Also, in data set [2], the Tm came to 58.6 °C.

As for GAGCACGGAAACGTACTC (((.(((....))).))), in data set [1], the folding enthalpy was -32.9 kcal/mol. The Tm in data set [2] turned out to be 45.4 °C.

Regarding GAGCAGCGAAAGCTCCTC (((.(((....))).))), the folding enthalpy in data set [1] is -15.2 kcal/mol. In data set [2], the Tm turned out to be 37.5 °C.

Consider GAGCAGCGAAAGCTCTC (((.(((....)))))), for which the folding enthalpy in data set [1] was -17.6 kcal/mol. Further, in data set [2], the Tm was determined as 47.4 °C.

GAGCATGAAAATGCTC ((((((....)))))): the folding enthalpy in data set [1] was -33 kcal/mol. Moreover, the Tm in data set [2] was 63.2 °C.

For the sequence GAGCATGCGAAAGCACTC (((..(((....)))))), the folding enthalpy in data set [1] was -8.93 kcal/mol. The Tm in data set [2] came out at 27 °C.

Consider GAGCCACCGAAAGGTCTC (((..(((....)))))), for which the folding enthalpy in data set [1] is -12.2 kcal/mol. For the same sequence, the Tm in data set [2] turned out to be 29.7 °C.

For GAGCCAGGAAACTGACTC (((.(((....))).))), the folding enthalpy in data set [1] is -36.8 kcal/mol. Besides, the Tm in data set [2] worked out at 44 °C.

GAGCCCGAAAGGGCCTC ((((((....))).))): the folding enthalpy in data set [1] is -8.72 kcal/mol. In data set [2], the Tm came to 58.9 °C.

For the sequence GAGCCCGAAAGGGTTCTC ((((((....)))..))), the folding enthalpy in data set [1] was -19.9 kcal/mol. For the same sequence, the Tm in data set [2] amounted to 66.9 °C.

Turning to GAGCCCGGAAACAGGCCC (.(((.(....).))).), in data set [1], the folding enthalpy was -8.46 kcal/mol. Further, in data set [2], the Tm amounted to 27.1 °C.

Turning to GAGCCCGGAAACGGACTC (((.(((....))).))), the folding enthalpy in data set [1] is -33.1 kcal/mol. Also, the Tm in data set [2] is 52.4 °C.

As for GAGCCGCCGAAAGGCCTC (((..(((....)))))), the folding enthalpy in data set [1] is -8.95 kcal/mol. Besides, in data set [2], the Tm came out at 33.1 °C.

With GAGCCGCGAAAGCGCCTC (((.(((....))).))), the folding enthalpy in data set [1] was -16 kcal/mol. In addition, the Tm in data set [2] stood at 46.4 °C.

Consider GAGCCGCGAAAGCGCTC (((.(((....)))))), for which the folding enthalpy in data set [1] is -16.7 kcal/mol. Further, the Tm in data set [2] turned out to be 58.9 °C.

Turning to GAGCCGCGAAAGCGTCTC (((.(((....))).))), the folding enthalpy in data set [1] was -22.4 kcal/mol. Besides, the Tm in data set [2] is 54.3 °C.

On to GAGCCGGGAAACCAGCTC ((((.((....)).)))), for which the folding enthalpy in data set [1] is -37.8 kcal/mol. Moreover, the Tm in data set [2] was 48 °C.

With GAGCCTGGAAACAAGCTC ((((.((....)).)))), the folding enthalpy in data set [1] was -29.8 kcal/mol. Also, the Tm in data set [2] amounted to 38.6 °C.

Turning to GAGCCTGGAAACAGGCCC (.(((((....))))).), the folding enthalpy in data set [1] was -10.9 kcal/mol. Moreover, in data set [2], the Tm amounted to 47.8 °C.

Turning to GAGCGACGAAAGTCTCTC (((.(((....))).))), in data set [1], the folding enthalpy is -29.5 kcal/mol. Further, in data set [2], the Tm worked out at 46 °C.

Consider GAGCGAGGAAACCCGCTC (((((.(....).))))), for which, in data set [1], the folding enthalpy was -32.5 kcal/mol. Also, the Tm in data set [2] was determined as 54.7 °C.

With GAGCGCCCGAAAGGGCTC (((..(((....)))))), the folding enthalpy in data set [1] is -6.69 kcal/mol. Further, the Tm in data set [2] was found to be 29.4 °C.

Consider GAGCGCCGAAAGGCACTC (((.(((....))).))), for which the folding enthalpy in data set [1] was -20.2 kcal/mol. In data set [2], the Tm is 56.4 °C.

Regarding GAGCGCCGAAAGGCCTC (((.(((....)))))), in data set [1], the folding enthalpy is -14.6 kcal/mol. Also, the Tm in data set [2] was 59.8 °C.

As for GAGCGCGAAAGCGAGCTC ((((((....)))..))), the folding enthalpy in data set [1] is -20.9 kcal/mol. Moreover, the Tm in data set [2] turned out to be 58.3 °C.

Consider GAGCGCGAAAGCGGACTC ((((((....)))..))), for which the folding enthalpy in data set [1] is -13.7 kcal/mol. In addition, in data set [2], the Tm was 52.3 °C.

As for GAGCGCGAAAGCGGCTC ((((((....))).))), in data set [1], the folding enthalpy is -20.6 kcal/mol. The Tm in data set [2] came out at 67.8 °C.

Take GAGCGCGAAAGCGTCCTC ((((((....)))..))): the folding enthalpy in data set [1] was -10 kcal/mol. Moreover, the Tm in data set [2] was 42.2 °C.

For GAGCGCGAAAGCGTTCTC ((((((....)))..))), the folding enthalpy in data set [1] was -18.1 kcal/mol. In data set [2], the Tm stood at 66.8 °C.

For GAGCGCGGAAACGCACTC (((.(((....))).))), the folding enthalpy in data set [1] was -24.2 kcal/mol. Besides, the Tm in data set [2] was 59 °C.

As for GAGCGCGGAAACGTGCTC ((((.((....)).)))), in data set [1], the folding enthalpy was -32.3 kcal/mol. Moreover, the Tm in data set [2] was 65.6 °C.

In the case of GAGCGGCGAAAGCCTCTC (((.(((....))).))), the folding enthalpy in data set [1] is -20.5 kcal/mol. In data set [2], the Tm was found to be 51.7 °C.

Regarding GAGCGGGGAAACTCGCTC (((((.(....).))))), in data set [1], the folding enthalpy was -38.3 kcal/mol. The Tm in data set [2] stood at 60.4 °C.

With GAGCTACGAAAGTAACTC (((.(((....))).))), the folding enthalpy in data set [1] was -25.5 kcal/mol. Further, in data set [2], the Tm worked out at 42.3 °C.

GAGCTAGGAAACCAGCTC (((((.(....).))))): in data set [1], the folding enthalpy is -39.1 kcal/mol. For the same sequence, the Tm in data set [2] came to 46.3 °C.

GAGCTCCCGAAAGGGCTC (((..(((....)))))): the folding enthalpy in data set [1] is -17.7 kcal/mol. Also, in data set [2], the Tm worked out at 44.4 °C.

As to GAGCTGCGAAAGCACCTC (((.(((....))).))), in data set [1], the folding enthalpy is -17 kcal/mol. In data set [2], the Tm worked out at 39.7 °C.

Consider GAGCTTGGAAACAAGCCC (.(((((....))))).), for which the folding enthalpy in data set [1] is -13.2 kcal/mol. Moreover, the Tm in data set [2] was 42.8 °C.

Regarding GAGCTTGGAAACAAGTTC ((.((((....)))).)), the folding enthalpy in data set [1] was -25.9 kcal/mol. In data set [2], the Tm came to 44.1 °C.

As for GAGGAACGAAAGTTCTC (((.(((....)))))), in data set [1], the folding enthalpy was -13.6 kcal/mol. Further, in data set [2], the Tm came out at 38.9 °C.

Regarding GAGGAACGAAAGTTTCTC (((.(((....))).))), the folding enthalpy in data set [1] is -35.9 kcal/mol. In data set [2], the Tm was found to be 49.9 °C.

For the origin of these results see the array DNA melting data of Ke et al. (doi:10.1101/2024.01.08.574731).
